Assay outcomes: PubChem, several laboratories
Sampled rows, rich in hits. Any-hit rate of the full collection: about 9.2%.
L major viab = inhibitors of Leishmania major promastigote growth; Leishmania major promastigotes, resazurin fluorescence viability; inhibition, % at 10 µM; actives 9% (n = 200,000); AID 1063; in the data active = inhibition above about 50%;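 also: promastigotes grown with compound for 44 hours at 28 °C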
Dynein cargo inh = dynein cargo transport inhibition. 3617.4 mouse cells, GR-EGFP nuclear translocation imaging; test concentration mostly 20 µM; stimulated with dexamethasone, 1 µM; active compounds read low. z-score, hits read low. actives 0.47% (n = 220,000). AID 1381;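 active = plate z-score of nuclear minus cytoplasmic receptor signal below a set negative limit, without overly bright fluorescence or cell loss, cut at about -3.5 in these data, passing the limit was not always enough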;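 also: z-score of nuclear minus cytoplasmic ring GR-EGFP intensity difference per well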
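Buffer or medium: tet-free medium with charcoal-stripped serum / Also added: dexamethasone agonist, 1.0 µM final, for 30 min / Timing: induction 48 h, compound 1 h, agonist 30 min / Measured by: high-content fluorescence imaging after fixation / Read-out: nuclear-to-cytoplasmic GR-EGFP distribution per well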
Autophagy HCS = alters autophagy in cells; MEF GFP-LC3 puncta imaging; test concentration mostly 10 µM; calls only at 10 µM (by protocol); actives 0.98% (n = 190,000); AID 463193;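 active = percentage of spot-positive cells more than 3 SD above its plate mean, without a fluorescence outlier flag or 80% toxicity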
PTEN del growth = PTEN-deleted cell growth suppression | actives 1.2% (n = 140,000) | HCT116 PTEN-null viability, CellTiter-Glo, 60 h; active compounds read low | viability, % at 10 µM;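 active = viability at or below a set limit, 4 SD under the median of all tested compounds, cut at about 3.7% in these data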;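 also: PTEN knockout HCT116 line with beta catenin targeted HCT116 as companion control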
HCT116 bCat-KO = beta-catenin-lacking colon tumor cell growth suppression; HCT116 beta-catenin knockout viability, CellTiter-Glo, 60 h; active compounds read low; viability, % at 10 µM; actives 1.5% (n = 140,000);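 active = viability at or under a set limit, the compound median less 4 SD, cut at about 6% in these data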
Large screens that a line does not name were inactive.

CCN(CC)CCCOC(=O)C1(c2ccccc2)CCCC1	L major viab 99.1
CCCCN(C)C(=O)C1CCN(C/C(C)=C/c2ccccc2)CC1	none
CC1(C)CC2CC(C)(CN2S(=O)(=O)c2ccc(C(=O)Nc3ccc(S(=O)(=O)N4CCOCC4)cc3)cc2)C1 (stereo not given)	L major viab 99
CN1/C(=C\C=C2/C(=O)Oc3ccccc3C2=O)C(C)(C)c2ccccc21	Autophagy HCS active
COc1cccc(-c2csc(N3CCN(C(=S)Nc4ccccc4)CC3)n2)c1	none
CCCCn1c(SCC(=O)N(CC)C2CCS(=O)(=O)C2)nc2cc(S(N)(=O)=O)ccc21 (stereo not given)	none (no result: PTEN del growth, HCT116 bCat-KO)
Cc1noc(C)c1COC(=O)c1cc(F)c(F)cc1Cl	none
Cc1ccc(-c2cc(C(=O)N3CCN(c4ncccn4)CC3)c3ccccc3n2)cc1	none
Cc1onc(-c2ccccc2)c1-c1n[nH]c(=S)n1-c1ccccc1	none (no result: PTEN del growth, HCT116 bCat-KO)
CCOC(=O)C1=C(Cc2ccc(Cl)cc2)C(=O)c2ccccc2C1=O	L major viab 91
COc1cccc(C2CC(c3ccc(Br)cc3)=NN2C(=O)c2ccncc2)c1OC (stereo not given)	L major viab 61.2 (no result: PTEN del growth, HCT116 bCat-KO)
COc1ccc(-c2cn3cccnc3n2)cc1NS(=O)(=O)c1ccccc1	none (no result: PTEN del growth, HCT116 bCat-KO)
C#CCOC(=O)c1ccc(-n2cncn2)nc1	none
Cc1ccc(-c2cc(-c3ccccc3O)nc(N/N=C/c3cccnc3)n2)cc1	PTEN del growth 2.9, HCT116 bCat-KO 4.0
c1ccc(CN(Cc2ccco2)C(c2ccncc2)c2nnnn2C2CCCC2)cc1 (stereo not given)	L major viab 95
CCN(Cc1ccccc1)C(=O)c1nn(-c2ccc(OC)cc2)c(=O)c2c1c1ccccc1n2C	L major viab 50 (no result: PTEN del growth, HCT116 bCat-KO)
CCOC(=O)c1ccc(COC(=O)c2cc3ccccc3oc2=O)o1	none
COc1cc(NC(=O)c2ccc(C)cc2)c(OC)cc1NC(=O)CN1CCCCC1	L major viab 62
CCN(CC)S(=O)(=O)c1ccc(C(=O)NCCc2cc3c(OC)ccc(OC)c3[nH]c2=O)cc1	none
CS(=O)(=O)N(Cc1ccccc1)c1ccccc1C(=O)N1CCN(c2ccccc2)CC1	none
COc1ccc2cc(S(=O)(=O)n3cnc(C)c3)ccc2c1	none (no result: PTEN del growth, HCT116 bCat-KO)
Cc1c(C)n(CC(O)CN2CCCCCC2)c2ccccc12 (stereo not given)	L major viab 99
COc1ccc(-c2cn3cccnc3n2)cc1NC(=O)c1cccs1	L major viab 97
COc1ccccc1NC(=S)N1CCC(NC(=O)c2ccco2)CC1	none (no result: PTEN del growth, HCT116 bCat-KO)
CC(C)CC(NC(=O)OC(C)(C)C)c1cn([C@@H](Cc2ccc(O)cc2)C(=O)N2CCN(C(=O)OC(C)(C)C)CC2)nn1 (stereo not given in full)	none (no result: PTEN del growth, HCT116 bCat-KO)
CCOc1ccc(NC(=O)/C(C#N)=C/c2ccc(N3CCCC3)c(C)c2)cc1	Autophagy HCS active
O=C(COC(=O)CNS(=O)(=O)c1cccc(Br)c1)Nc1ccccc1Sc1ccccc1	none
C#CCSc1nccc(-c2nn(-c3ccc(C)cc3)ccc2=O)n1	none
COc1cccc(CC2(CO)CCCN(Cc3c(C)cc(C)cc3-n3cccn3)C2)c1 (stereo not given)	none (no result: PTEN del growth, HCT116 bCat-KO)
Cc1ccc(S(=O)OCC(=O)Nc2cc(Cl)ccc2N2CCOCC2)cc1 (stereo not given)	L major viab 98.8 (no result: PTEN del growth, HCT116 bCat-KO)
CCOC(=O)N1CCc2c(sc(NC(=O)c3ccc(S(=O)(=O)N4CCCC4)cc3)c2C#N)C1	L major viab 57.3
CC1=C(C(=O)Nc2ccc(Cl)cc2)C2(CCCCC2)C(C(N)=O)C(=S)N1 (stereo not given)	none
CN(C)CC#Cc1cncc(C(=O)NNC(=O)Nc2ccc(Cl)cc2)c1	none (no result: L major viab, Autophagy HCS, PTEN del growth, HCT116 bCat-KO)
C/C(=C\c1ccccc1)CN1CCC(C(=O)N2CCC(C)CC2)CC1	L major viab 93
CCCNCc1cc(OC)c(OCC(=O)NCCc2ccccc2)cc1Br	L major viab 55.3
Cc1ccc(OCCCN2CCOCC2)c([N+](=O)[O-])c1	L major viab 88.5
CCCC(CCC)C(=O)NC1CCN(Cc2ccccc2)CC1	L major viab 88 (no result: PTEN del growth, HCT116 bCat-KO)
O=C(OCCCN=C1NS(=O)(=O)c2ccccc21)c1ccccc1F	none
COc1ccc(Cl)cc1S(=O)(=O)N1CCCC1	none
CCCOc1nc2c(c(=O)n(C)c(=O)n2C)n1C	none (no result: L major viab, Autophagy HCS, PTEN del growth, HCT116 bCat-KO)
COc1cc(N(C)C)c([N+](=O)[O-])cc1C(=O)N1CCN(Cc2ccccc2)CC1	none (no result: PTEN del growth, HCT116 bCat-KO)
CCN(CC)c1ccc2c(c1)oc(=O)c1c(Cl)cc(=O)oc12	PTEN del growth 2.0, HCT116 bCat-KO 3.0
COc1ccccc1NC(=S)NCCN1CCOCC1	none
COc1ccccc1/C=C1\SC(=S)N(CCC(=O)NC2=NCCS2)C1=O	L major viab 52
CCN1/C(=C2\SC(=S)N(Cc3ccccc3)C2=O)Sc2ccccc21	Autophagy HCS active
CCCCN1C2=C(C(=O)CCC2)C(c2ccc(Cl)c(Cl)c2)C2=C1c1ccccc1C2=O (stereo not given)	none
CC(Cl)C(=O)c1ccc2c(c1)CCN2C(=O)C1CC1 (stereo not given)	L major viab 96 (no result: PTEN del growth, HCT116 bCat-KO)
NC(=S)NCc1cccnc1	none (no result: PTEN del growth, HCT116 bCat-KO)
CC(C)CC(C(=O)Nc1ccccc1)N1C(=O)C2C3C=CC(C3)C2C1=O (stereo not given)	none (no result: PTEN del growth, HCT116 bCat-KO)
Clc1ccc(C(c2ccccc2)N2CCN(c3ccccn3)CC2)cc1 (stereo not given)	none (no result: L major viab, Autophagy HCS, PTEN del growth, HCT116 bCat-KO)
CC1CCCN(CCC(=O)Nc2ccc3c(c2)CCC3)C1 (stereo not given)	L major viab 61.1
Cc1cccc(OCCC(=O)Nc2ccc(F)c(Cl)c2)c1	L major viab 65
Cc1ccnc(Sc2ccc([N+](=O)[O-])cc2[N+](=O)[O-])n1	L major viab 100, Dynein cargo inh -4.8, HCT116 bCat-KO 5.2
CC(C)CC[n+]1ccn(-c2nc3ccccc3nc2[N-]S(=O)(=O)c2ccc(Cl)cc2)c1	none (no result: L major viab, Autophagy HCS, PTEN del growth, HCT116 bCat-KO)
Cc1cccc(C2c3[nH]c4ccccc4c3CCN2Cc2cccn2-c2ncccn2)c1 (stereo not given)	L major viab 59.5 (no result: PTEN del growth, HCT116 bCat-KO)
O=C1CN(CC(=O)N2CCOCC2)c2ccccc2O1	none (no result: Autophagy HCS)
CC1CCN(c2ccc(C(=O)NCc3ccco3)cc2[N+](=O)[O-])CC1	L major viab 50
COc1ccc(S(=O)(=O)NNC(=O)C2CC(c3cccnc3)=NO2)cc1 (stereo not given)	none (no result: PTEN del growth, HCT116 bCat-KO)
CCOC(=O)C1=CN(Cc2ccc(OC)cc2)C=C(C(=O)OCC)C1c1cccs1	L major viab 100 (no result: PTEN del growth, HCT116 bCat-KO)
O=C1NC(c2ccccn2)Nc2sc3c(c21)CCC3 (stereo not given)	PTEN del growth 1.8, HCT116 bCat-KO 3.8
CC(C)(C)C1CCC(OCC(O)CN2CCN(Cc3ccccc3)CC2)CC1 (stereo not given)	L major viab 91
COc1ccc(OC)c(C(c2nnnn2Cc2ccco2)N2CCN(C)CC2)c1 (stereo not given)	none (no result: PTEN del growth, HCT116 bCat-KO)
O=C(/C=C/c1ccc(Cl)cc1)N(c1ccccn1)C1CCCCC1	L major viab 83.2
CN(C)c1cc[n+](CC(=O)c2ccc(Br)cc2)cc1	none (no result: PTEN del growth, HCT116 bCat-KO)
O=C(Nc1nc2ccc(F)cc2s1)c1ccccn1	L major viab 100.2 (no result: PTEN del growth, HCT116 bCat-KO)
